# Measured values taken from ChEMBL document CHEMBL4513216, “Probing the Open Global Health Chemical Diversity Library for Multistage-Active Starting Points for Next-Generation Antimalarials” (ACS Infect Dis, 2020).
# Assay: Toxicity liver stage against HepG2, at 10uM
# Type: cell-based
# Parameters: test concentration 10 uM, cell line HepG2-A16-CD81EGFP
# Conditions: human, HepG2-A16-CD81EGFP cells; read-out: INHIBITION
# Summary of the method: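 Uninfected HepG2-A16-CD81EGFP cells, 3 × 10^3 per well, 1536-well, plated on prespotted compound at 10 μM final, parasite-free screening media added to match infected plates; puromycin 10 μM positive, DMSO 0.5% negative; run in parallel with 48 h PbLuc assay at 37 °C, 5% CO2; viability by CellTiter-Glo luminescence, normalized to controls.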
row,SMILES,cytotoxicity at 10 µM
1,c1cnc(N2CCO[C@H]3[C@H](OCC4CCOCC4)CC[C@@H]32)nc1,4.55%
2,Cc1cnc(N2CC[C@@H]3CN(CCC(C)C)S(=O)(=O)[C@@H]3CC2)nc1,-3.1%
3,CC(=O)N1CCC2(CC1)CC(C(C)C)=NO2,8.74%
4,C[C@@H]1CN(C(=O)c2ccc[nH]2)C[C@]12CCN(CCN1CCCC1)C2=O,10.4%
5,Cc1nc(CN2CCC3(C2)CN(Cc2ccco2)C3)cs1,-106%
6,Cc1cnn(C2CCCN(C(=O)C3=NN(C)C(=O)CC3)C2)c1 (stereo not drawn),-3.71%
7,Cc1ccc(OC(C)CNC(=O)c2c[nH]nn2)cc1 (stereo not drawn),-0.0422%
8,CC(=O)N1CC2(CCN(c3ccc4ccccc4n3)CC2)CC1C(=O)O (stereo not drawn),5.33%
9,CC(C)NS(=O)(=O)c1cc(C(=O)O)cc(-c2ccccc2C#N)c1,-3.73%
10,Cc1ccc(OCC(O)CNC(=O)C2(c3ccc(F)cc3)CC2)cc1 (stereo not drawn),0.675%
11,Cc1nc(N(C)C)nc(N(C)Cc2cnccn2)c1C,3.4%
12,Cc1cccc(CN2C(=O)C[C@H]3[C@@H]2CCN3Cc2cccs2)n1,-79.6%
13,CC(C)(C)CC(=O)N1C[C@@H]2C[C@@H]1CN2,6.59%
14,CCCS(=O)(=O)NCCc1ncc(CC)s1,-1.56%
15,COc1ccc(-c2cc(N)on2)cc1OC,-9.85%
16,CCN1CC2(CCN(CC3COCCO3)CC2)OC1=O (stereo not drawn),-4.15%
17,CCS(=O)(=O)c1nccn1-c1cccc(F)c1,3.12%
18,CCCc1cc(C(=O)N[C@@H](CO)[C@@H](O)c2ccccc2)n(C)n1,4.76%
19,Cn1ncc2c(NCCOc3ccc(F)cc3)nc(C3CCCC3)nc21,6.1%
20,CC(CN1CCOCC1)NCc1nncn1C1CCCCC1 (stereo not drawn),1.52%
21,Cc1noc(C2CCCCN2C(=O)NC2CCCC2)n1 (stereo not drawn),2.4%
22,O=c1cc(C2CCNCC2)nc(CCCc2ccccc2)[nH]1,2.03%
23,CC(C(=O)N1CCCC1)n1nc(-c2cccs2)cc(N)c1=O (stereo not drawn),6.66%

row,SMILES,cytotoxicity at 10 µM
1,O=C(CCc1nc(-c2ccsc2)no1)NCC1CCN(C2CC2)C1 (stereo not drawn),3.23%
2,COCC1CC2(CCN(C(=O)c3ccco3)CC2)CN1C(C)C (stereo not drawn),4.71%
3,O=C(NCc1ccoc1)NC1CCCN(c2ncccn2)C1 (stereo not drawn),-1.27%
4,COCCC(C)NC(=O)Nc1ccc(N2CCOC2=O)c(OC)c1 (stereo not drawn),6.48%
5,CCn1ccc(CN(C)C(=O)CSc2nnc(N)s2)n1,3.45%
6,CC(C)C(=O)NS(=O)(=O)c1ccc(F)c(C(F)(F)F)c1,-2.32%
7,CC(NC(=O)NC1CC1)c1nc(-c2ccccc2)cs1 (stereo not drawn),-5.83%
8,Cc1ccc(CN(CCCN(C)C)Cc2cnc(C)n2C)o1,9.96%
9,CN(C)C1CCCN(C(=O)NCCC(C)(C)C)C1 (stereo not drawn),-0.317%
10,CC(C)c1nc(CNc2ccc(CCO)cc2)cs1,20.1%
11,CC(C)(C)CC(=O)N1CCC(n2cc(C3(O)CCCC3)nn2)CC1,8.64%
12,O=C(NCCNS(=O)(=O)C1CCCCC1)c1ccccc1,-3.82%
13,CCc1noc(C(C)N2CCC(N3CCCCC3)CC2)n1 (stereo not drawn),-4.8%
14,CC(=O)NCc1nnn2c1CN(c1ncc(C)cn1)CCC2,-102%
15,Cc1cc(C(=O)N2CCC(O)(Cn3c(C)cc4ccncc43)CC2)on1,9.55%
16,O=C1NCCCCC1NCc1csc(-c2ccsc2)n1 (stereo not drawn),3.27%
17,O=C(NCc1ccco1)[C@H]1COC[C@H]2CN(Cc3ccccn3)C[C@H]21,-72.4%
18,NC(=O)CN1CCN(S(=O)(=O)N2CCCC2c2ccco2)CC1 (stereo not drawn),-3.48%
19,CCn1cnnc1C1CCN(C(=O)c2cnc(C)s2)CC1,-8.45%
20,Cc1nccn1CCC1CCCCN1Cc1cnc(N(C)C)nc1 (stereo not drawn),1.45%
21,Clc1ccc(-n2nnnc2C2(NCc3ccco3)CCCCC2)cc1,15.7%
22,Cn1nnc2cc(C(=O)N3CCCC3Cc3ccccc3)ccc21 (stereo not drawn),-14.7%
23,O=C(NCC1CC1)Nc1cnc2ccc(F)cc2c1O,-8.58%

row,SMILES,cytotoxicity at 10 µM
1,Cc1cc(O)nc(C2CN(CCO)CCO2)n1 (stereo not drawn),-27.8%
2,CC(C)NC(=O)c1cc(Br)c2c(c1)OCCO2,-13.3%
3,NC(=O)C1CCCN1Cc1ccccc1NC(=O)Cc1cccs1 (stereo not drawn),7.31%
4,CCn1ccc(NC(=O)CCc2c(C)noc2C)n1,7.16%
5,NS(=O)(=O)CCNC(=O)c1cc2cccc(F)c2o1,2.46%
6,CCc1nc2c(s1)C(N(C)C(C)=O)CCC2 (stereo not drawn),-11.6%
7,CN(CCO)Cc1nnc(C2CCN(C(=O)c3ccccc3)CC2)n1C,1.93%
8,CC(CCc1ccccc1F)C(=O)NS(=O)(=O)CC1CC1 (stereo not drawn),-5.36%
9,Cc1nnc(CNC(C)c2cc(C)c(F)c(C)c2)s1 (stereo not drawn),-3.7%
10,Cc1cccc(NCCNc2ccc(C#N)cn2)n1,18%
11,COCCC(=O)N1CCC2(COCc3cnc(N(C)C)nc32)C1 (stereo not drawn),-64.8%
12,CCN(C)S(=O)(=O)N1CCCC(c2cccc(C(=O)O)c2)C1 (stereo not drawn),0.91%
13,Cc1cnn(CC(=O)N2CCC3(CCC(=O)N(CC(C)O)C3)CC2)c1 (stereo not drawn),3.05%
14,Cc1nc2c(c(NC3CCN(Cc4cccnc4)CC3)n1)CCNCC2,-1.14%
15,CCOCc1nc2c(c(NC(COC)c3ccccn3)n1)CCNCC2 (stereo not drawn),-3.21%
16,CC(NC(=O)c1ccc(Cl)cc1)c1nnc(SCC(=O)O)n1C (stereo not drawn),-9.35%
17,N#Cc1cccc(Cl)c1NC1CCN(CC(N)=O)CC1,-5.87%
18,Cc1nc(CN2CCCC(NCc3cccc4ccccc34)C2)no1 (stereo not drawn),-0.819%
19,O=S(=O)(NCc1ccnc(-n2ccnc2)c1)c1cncc(F)c1,1.28%
20,Cc1nnc2n1CCN(Cc1nc3ccccc3o1)C2,-6.48%
21,O=C1CO[C@@H]2CN(Cc3cccs3)C[C@H]2N1Cc1cccnc1,-77.6%
22,Cc1nnc(CN(Cc2ccccc2Cl)C2CCCC2)o1,0.256%
23,CCc1n[nH]c(C2CN(CCCOc3cccc(C)c3)CCO2)n1 (stereo not drawn),-15%

row,SMILES,cytotoxicity at 10 µM
1,COCCc1noc(CNC2CCc3nc(C(C)C)nn3C2)n1 (stereo not drawn),4.28%
2,Cc1nn(C)c(N(C)C)c1CNC(C)Cc1c(F)cccc1F (stereo not drawn),-1.03%
3,COc1cccc(S(=O)(=O)CCN2CCn3c(C)nnc3C2)c1,-18.7%
4,Cc1nc(C)n(C2CCCN(C(=O)CCc3cn(C)nc3C)C2)n1 (stereo not drawn),-11.5%
5,CCCNC(=O)C(C)Nc1ccc(COCC)cc1 (stereo not drawn),2.37%
6,FC(F)(F)c1cccc(N2CCC(NCc3cccnc3)CC2)c1,-64.5%
7,CCn1ncc2c1CN(C(=O)c1cc(C)oc1C)CC2COC (stereo not drawn),13%
8,COc1ccc(CN(Cc2cccnc2)CC2CCCO2)c(OC)c1 (stereo not drawn),1.13%
9,CC(=O)N1CCc2c(nc(N(C)C)nc2N(C)CC2CCCO2)C1 (stereo not drawn),1.9%
10,CCS(=O)(=O)N1CCCn2c(nc(CN3CCCC3)cc2=O)C1,1.88%
11,Cc1ccc(NC2CCN(C(=O)Cc3cccs3)CC2)nn1,-6.8%
12,Cc1ccc(Cn2nc(C)c3c(C(=O)O)c(Cl)c(C)nc32)cc1,5.53%
13,O=C(C1CC1)N1CCOC2(CCNCC2)C1,-112%
14,COCC(=O)NC[C@H]1OC[C@@H](NC2CCC(F)(F)CC2)[C@@H]1O,-3.32%
15,CCN(CC)C(=O)[C@@H]1C[C@H](n2cc(-c3ccccn3)nn2)CN1,-20.6%
16,COCCCN1CC2(CCCN(c3ncc(Cl)cc3F)C2)CCC1=O (stereo not drawn),-13.1%
17,Cc1cc(CN(C)C(=O)NC2CCC(O)CC2)no1 (stereo not drawn),-0.252%
18,N#Cc1cc(F)ccc1NCc1ccc(Cn2cncn2)cc1,8.75%
19,O=c1c2ccccc2nc2n1C(CSc1ccc(Cl)cc1Cl)CN2 (stereo not drawn),6.01%
20,CC(=O)N1CCN(C(=O)CCn2c(C)nc3ccccc3c2=O)CC1,-4.81%
21,Cc1cc(F)cc(S(=O)(=O)Nc2ccn(CCCC#N)n2)c1,18%
22,Cc1noc(C2CCC3(CCN(C(=O)c4c(C)noc4C)CC3)O2)n1 (stereo not drawn),-10.6%
23,O=C(CCn1ccc2ccccc21)N1CCC(Nc2cccnc2)CC1,9.08%

row,SMILES,cytotoxicity at 10 µM
1,CC(C)CN1CCC2(CC1)CN(C(=O)C(C)C)C2,-2.16%
2,Cn1cccc1C(O)CNC(=O)COc1ccccc1F (stereo not drawn),-2.54%
3,COc1cc(N2C[C@H]3CN(C(=O)c4cccnc4)C[C@H]3C2)ncn1,-141%
4,Cc1ccc(-c2nnc(C3CCCN3S(=O)(=O)c3cnn(C)c3C)o2)s1 (stereo not drawn),5.35%
5,Cn1nc(Cn2ccnc2)c2c1CN(C(=O)c1ccoc1)C2,-58.9%
6,Cn1cnnc1-c1cncc(NCc2ccccc2Br)c1,6.53%
7,O=C(c1cncc(N2CCC3(CCCNC3)C2)n1)N1CCCC1 (stereo not drawn),-4.15%
8,Cc1c[nH]nc1C1CN(c2ncccn2)CCO1 (stereo not drawn),4.37%
9,COc1nc2c(cc1C(=O)N1CCCC1c1ccccn1)CCC2 (stereo not drawn),-5.54%
10,COCC(=O)N1CCC2(CC1)CC(OC)CO2 (stereo not drawn),-1.56%
11,CC(=O)NCCOc1c(Cl)cccc1Cl,-8.87%
12,c1cncc(CN2CCCn3nnc(CN4CCCC4)c3C2)c1,4.78%
13,CCN(CC)[C@@H]1CN(S(=O)(=O)c2cn(C)cn2)[C@@H]2CCCO[C@H]12,-147%
14,CCc1nccn1C1CCCN(C(=O)c2ccnc(C)n2)C1 (stereo not drawn),-1.12%
15,CC(=O)NCC(=O)N1CCC(C2CCN(Cc3ccc(Cl)cc3)C2)CC1 (stereo not drawn),-9.12%
16,Cc1ccc(S(=O)(=O)N2C[C@H]3C[C@H](NC(=O)c4ccccn4)[C@H]3C2)cc1,64.3%
17,CCc1csc(C2CCCN(C(=O)c3cnn(CC)c3)C2)n1 (stereo not drawn),4.73%
18,CCOC(C)c1nc(Cn2cccn2)cs1 (stereo not drawn),1.04%
19,CSc1cccc(CN(C)C(=O)C2CC(=O)N(CCN(C)C)C2)c1 (stereo not drawn),-16.5%
20,CCN1CCC(c2nc3ccc(NC(C)C)cn3n2)CC1,-22.3%
21,Cc1nnc(CN2CCC3(CCC(=O)N(C4CC4)C3)CC2)o1,-6.68%
